Reference: ChEMBL document CHEMBL1124037, “Structure-activity relationship in PAF-acether. 4. Synthesis and biological activities of carboxylate isosteres” (J Med Chem, 1988)

Tests used:
Cavia porcellus [1] = experiment: In vivo activity for protection against histamine induced bronchoconstriction in guinea pig after 5 min of intravenous administration (1 mg/kg); format: functional
Cavia porcellus [2] = experiment: In vivo activity for protection against PAF-acether induced bronchoconstriction in guinea pig after 5 min of intravenous administration (0.5 mg/kg); format: functional
In short: (§1)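 Male Hartley guinea pigs (450-500 g), urethane 1.25 g/kg ip, pancuronium 2 mg/kg, ventilated (50 strokes/min, 10 mL/kg). Antagonist iv 5 min before PAF 100 ng/kg iv. Konzett-Rossler lung inflation resistance vs control group; platelet counts from carotid blood 1 min before and after PAF. Percent inhibition per dose.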

Oryctolagus cuniculus [3] = experiment: […] antagonistic activity against arachidonic-acid induced platelet aggregation (2*10e-4 M); format: functional
In short: (§2)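 Rabbit PRP (male New Zealand, citrated cardiac-puncture blood, 300g 10 min; 300 000 per µL). Antagonist added to stirred PRP 2 min before PAF (5×10⁻⁸ M), collagen (40 µg/mL) or arachidonic acid (2×10⁻⁴ M). Born turbidimetric aggregometry; inhibition vs control aggregation; IC50 from dose-response curves. Compounds dissolved in ethanol 10 mg/mL stock, diluted in saline.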

Rattus norvegicus [4] = experiment: In vivo activity for protection against acetylcholine induced hypotension in rat after 5 mins of intravenous administration (2 mg/kg); format: functional
In short: (§3)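 Male Sprague-Dawley rats (280-300 g), pentobarbital 50 mg/kg ip; jugular iv dosing, carotid pressure recorded. Same protocol as the PAF challenge but using acetylcholine 1 µg/kg iv as agonist: control response, antagonist, then re-challenge. One antagonist dose per rat; percent inhibition per dose.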

Cavia porcellus [5] = experiment: In vivo activity for protection against histamine induced bronchoconstriction in guinea pig after 5 min of intravenous administration (2 mg/kg); format: functional
Cavia porcellus [6] = experiment: In vivo activity for protection against acetylcholine induced bronchoconstriction in guinea pig after 5 min of intravenous administration (2 mg/kg); format: functional
Oryctolagus cuniculus [7] = experiment: […] antagonistic activity against PAF induced platelet aggregation (5 x 10e-8 M ); format: functional; in short: as §2
Oryctolagus cuniculus [8] = experiment: […] antagonistic activity against platelet aggregation; format: functional
Cavia porcellus [9] = experiment: In vivo activity for protection against PAF-acether induced bronchoconstriction in guinea pig after 5 min of intravenous administration (1 mg/kg); format: functional; in short: as §1
Cavia porcellus [10] = experiment: In vivo activity for protection against PAF acether induced thrombocytopenia in guinea pig after 5 min of intravenous administration (2 mg/kg); format: functional; in short: as §1
Oryctolagus cuniculus [11] = experiment: […] antagonistic activity against collagen induced platelet aggregation (40 ug/mL); format: functional; in short: as §2
Cavia porcellus [12] = experiment: In vivo activity for protection against PAF-acether induced bronchoconstriction in guinea pig after 5 min of intravenous administration (2 mg/kg); format: functional; in short: as §1
Cavia porcellus [13] = experiment: In vivo activity for protection against PAF acether induced thrombocytopenia in guinea pig after 5 min of intravenous administration (1 mg/kg); format: functional; in short: as §1
Cavia porcellus [14] = experiment: In vivo activity for protection against acetylcholine induced bronchoconstriction in guinea pig after 5 min of intravenous administration (1 mg/kg); format: functional
Rattus norvegicus [15] = experiment: In vivo activity for protection against PAF acether induced hypotension in rat after 5 mins of intravenous administration (2 mg/kg); format: functional
In short: (§4)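 Male Sprague-Dawley rats (280-300 g), pentobarbital 50 mg/kg ip; jugular iv dosing, carotid arterial pressure by transducer. Control response to PAF 0.3 µg/kg iv, then antagonist; PAF 0.3 µg/kg re-injected and hypotension recorded. One antagonist dose per rat; percent inhibition per dose.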

Oryctolagus cuniculus [16] = experiment: […] antagonistic activity against collagen induced platelet aggregation at a concentration of 40 ug/mL; format: functional; in short: as §2
Rattus norvegicus [17] = experiment: In vivo activity for protection against acetylcholine induced hypotension in rat after 5 mins of intravenous administration (1 mg/kg); format: functional; in short: as §3
Cavia porcellus [18] = experiment: In vivo activity for protection against acetylcholine-induced bronchoconstriction in guinea pig after 5 min of intravenous administration (1 mg/kg); format: functional
Rattus norvegicus [19] = experiment: In vivo activity for protection against PAF acether induced hypotension in rat after 5 mins of intravenous administration (1 mg/kg); format: functional; in short: as §4
Oryctolagus cuniculus [20] = experiment: […] antagonistic activity against arachidonic-acid induced platelet aggregation at a concentration of 2*10e-4 M; format: functional; in short: as §2
Cavia porcellus [21] = experiment: In vivo activity for protection against acetylcholine-induced bronchoconstriction in guinea pig after 5 min of intravenous administration (2 mg/kg); format: functional
Oryctolagus cuniculus [22] = experiment: […] antagonistic activity against PAF induced platelet aggregation at a concentration of 5 x 10e-8 M; format: functional; in short: as §2
Cavia porcellus [23] = experiment: In vivo activity for protection against acetylcholine induced bronchoconstriction in guinea pig after 5 min of intravenous administration (5 mg/kg); format: functional
Rattus norvegicus [24] = experiment: In vivo activity for protection against PAF acether induced hypotension in rat after 5 mins of intravenous administration (5 mg/kg); format: functional; in short: as §4
Rattus norvegicus [25] = experiment: In vivo activity for protection against acetylcholine induced hypotension in rat after 5 mins of intravenous administration (5 mg/kg); format: functional; in short: as §3
Cavia porcellus [26] = experiment: In vivo activity for protection against PAF acether induced bronchoconstriction in guinea pig after 5 min of intravenous administration (2 mg/kg); format: functional; in short: as §1
Cavia porcellus [27] = experiment: In vivo activity for protection against PAF acether induced bronchoconstriction in guinea pig after 5 min of intravenous administration (1 mg/kg); format: functional; in short: as §1
Oryctolagus cuniculus [28] = experiment: In vitro antiaggregation activity against PAF-acether induced platelet aggregation when administered at dose of 1 uM/Kg after 2 minutes; format: functional
Oryctolagus cuniculus [29] = species: Oryctolagus cuniculus; experiment: In vitro aggregant (agonist) activity inducing platelet aggregation
Cavia porcellus [30] = experiment: In vivo activity for protection against PAF acether induced bronchoconstriction in guinea pig after 5 min of intravenous administration (0.5 mg/kg); format: functional; in short: as §1
Cavia porcellus [31] = experiment: In vivo activity for protection against PAF acether induced thrombocytopenia in guinea pig after 5 min of intravenous administration (0.5 mg/kg); format: functional; in short: as §1

## CCCCCCCCCCCCCCCCCCOCC(COC(=O)CCCC[N+](C)(C)C)OCC.[I-] (stereo unspecified)
Cavia porcellus [1]
  Protection: 0%
Cavia porcellus [2]
  Protection: 69%
Oryctolagus cuniculus [3]
  EC50: > 100 µM
Rattus norvegicus [4]
  Protection: 17%
Cavia porcellus [5]
  Protection: 0%
Cavia porcellus [6]
  Protection: 9%
Oryctolagus cuniculus [7]
  EC50: 8 µM
Oryctolagus cuniculus [8]
  ED50: >100 µM
Cavia porcellus [9]
  Protection: 77%
Cavia porcellus [10]
  Protection: 55%
Oryctolagus cuniculus [11]
  EC50: 60 µM
Cavia porcellus [12]
  Protection: 73%
Cavia porcellus [13]
  Protection: 24%
Cavia porcellus [14]
  Protection: 0%
Rattus norvegicus [15]
  Protection: 20%

## CCCCCCCCCCCCCCCCCCOC[C@H](COC(=O)CCCC[N+](C)(C)C)OC(C)=O.[I-]
Cavia porcellus [1]
  Protection: 35%
Cavia porcellus [2]
  Protection: 79%
Rattus norvegicus [4]
  Protection: 5%
Oryctolagus cuniculus [16]
  EC50: ~90 µM
Rattus norvegicus [17]
  Protection: 18%
Cavia porcellus [5]
  Protection: 20%
Cavia porcellus [18]
  Protection: 21%
Rattus norvegicus [19]
  Protection: 18%
Oryctolagus cuniculus [8]
  ED50: >100 µM
Oryctolagus cuniculus [20]
  EC50: > 100 µM
Cavia porcellus [9]
  Protection: 90%
Cavia porcellus [21]
  Protection: 0%
Cavia porcellus [10]
  Protection: 57%
Oryctolagus cuniculus [22]
  EC50: 20 µM
Cavia porcellus [12]
  Protection: 88%
Cavia porcellus [13]
  Protection: 38%
Rattus norvegicus [15]
  Protection: 32%

## CCCCCCCCCCCCCCCCCCNC(=O)OCC(COC(=O)CCCC[N+](C)(C)C)OC(C)=O.[I-] (stereo unspecified)
Cavia porcellus [23]
  Protection: 80%
Oryctolagus cuniculus [3]
  EC50: > 100 µM
Rattus norvegicus [4]
  Protection: 63%
Rattus norvegicus [24]
  Protection: 58%
Cavia porcellus [5]
  Protection: 17%
Cavia porcellus [6]
  Protection: 79%
Oryctolagus cuniculus [7]
  EC50: 13 µM
Rattus norvegicus [25]
  Protection: 74%
Oryctolagus cuniculus [8]
  ED50: >100 µM
Cavia porcellus [10]
  Protection: 38%
Oryctolagus cuniculus [11]
  EC50: 70 µM
Cavia porcellus [26]
  Protection: 90%
Rattus norvegicus [15]
  Protection: 46%
Cavia porcellus [27]
  Protection: 88%

## CCCCCCCCCCCCCCCCCCOCC(COC(=O)CCC[N+](C)(C)C)OC(C)=O (stereo unspecified)
Oryctolagus cuniculus [28]
  EC50: 12 µM
Oryctolagus cuniculus [29]
  EC50: > 100 µM

## CCCCCCCCCCCCCCCCCCOC[C@@H](COC(=O)CCCC[N+](C)(C)C)OC(C)=O.[I-]
Cavia porcellus [1]
  Protection: 0%
Oryctolagus cuniculus [3]
  EC50: > 100 µM
Rattus norvegicus [4]
  Protection: 20%
Cavia porcellus [30]
  Protection: 61%
Rattus norvegicus [17]
  Protection: 16%
Cavia porcellus [5]
  Protection: 0%
Cavia porcellus [6]
  Protection: 0%
Oryctolagus cuniculus [7]
  EC50: 11 µM
Rattus norvegicus [19]
  Protection: 12%
Oryctolagus cuniculus [8]
  ED50: >100 µM
Cavia porcellus [10]
  Protection: 49%
Oryctolagus cuniculus [11]
  EC50: 84 µM
Cavia porcellus [26]
  Protection: 93%
Cavia porcellus [13]
  Protection: 63%
Cavia porcellus [14]
  Protection: 0%
Rattus norvegicus [15]
  Protection: 34%
Cavia porcellus [27]
  Protection: 91%

## CCCCCCCCCCCCCCCCCCOCC(COC(=O)CC[N+](C)(C)C)OC(C)=O (stereo unspecified)
Oryctolagus cuniculus [28]
  EC50: 24 µM
Oryctolagus cuniculus [29]
  EC50: > 100 µM

## CCCCCCCCCCCCCCCCCCOCC(COC(=O)CCC[n+]1ccccc1)OCC.[Cl-] (stereo unspecified)
Cavia porcellus [1]
  Protection: 16%
Cavia porcellus [2]
  Protection: 60%
Oryctolagus cuniculus [3]
  EC50: > 100 µM
Rattus norvegicus [4]
  Protection: 22%
Rattus norvegicus [17]
  Protection: 20%
Cavia porcellus [5]
  Protection: 8%
Cavia porcellus [6]
  Protection: 16%
Oryctolagus cuniculus [7]
  EC50: 1.5 µM
Rattus norvegicus [19]
  Protection: 51%
Oryctolagus cuniculus [8]
  ED50: >100 µM
Cavia porcellus [9]
  Protection: 100%
Cavia porcellus [10]
  Protection: 60%
Oryctolagus cuniculus [11]
  EC50: 100 µM
Cavia porcellus [13]
  Protection: 52%
Cavia porcellus [14]
  Protection: 34%
Rattus norvegicus [15]
  Protection: 53%

## CCCCCCCCCCCCCCCCCCNC(=O)OCC(COP(=O)([O-])OCC[n+]1ccsc1)OC (stereo unspecified)
Cavia porcellus [30]
  Protection: 53%
Rattus norvegicus [17]
  Protection: 0%
Oryctolagus cuniculus [7]
  EC50: 30.5 µM
Rattus norvegicus [19]
  Protection: 45%
Oryctolagus cuniculus [8]
  ED50: >100 µM
Cavia porcellus [31]
  Protection: 32%
Cavia porcellus [10]
  Protection: 69%
Oryctolagus cuniculus [11]
  EC50: 89 µM
Cavia porcellus [26]
  Protection: 85%
Cavia porcellus [13]
  Protection: 62%
Cavia porcellus [27]
  Protection: 72%

## CCCCCCCCCCCCCCCCCCOCC(COC(=O)CCCC[N+](C)(C)C)OC(C)=O (stereo unspecified)
Oryctolagus cuniculus [28]
  EC50: 18 µM
Oryctolagus cuniculus [29]
  EC50: > 100 µM
